Consider 15 compounds from paper PMC11112715 (ACS Omega, 2024).

The term IC50 denotes the concentration that inhibits the measured activity by half.

The test system of experiment [1] is SCC-9 cells (human tongue oral squamous cell carcinoma). The experiment is described as follows: MTT cell viability assay in SCC-9 cells. The format is cell-based. To be noted: for IC50: read-out: IC50 SSC9 oral squamous cell carcinoma; for Selectivity index (S.I.): IC50 in NIH3T3 / IC50 in SCC-9. In short, it runs like this: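 SCC-9 tongue OSCC cells from ATCC, grown in 1:1 DMEM/F12 with 10% FBS and 400 ng/mL hydrocortisone, 37 °C, 5% CO2. Plated at 5 × 10³ cells/well in triplicate, 48 h with graded test compound doses against matched DMSO (100% viability). MTT for 4 h, formazan in methanol/DMSO 1:1, absorbance 560 nm minus 670 nm. S.I. = IC50 NIH3T3 / IC50 SCC-9.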
On the technique in general: Tetrazolium assays rely on reduction of a dye to a coloured formazan, in cell work by metabolically active cells.

Experiment [2] deals with NIH3T3 mouse fibroblast cells. Put plainly: MTT cell viability assay in NIH3T3 normal fibroblasts. In kind it is cell-based. To be noted: read-out: IC50 NIH3T3 normal mouse fibroblasts. In short, it runs like this: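 NIH3T3 fibroblasts from ATCC, kept in DMEM with 10% FBS at 37 °C, 5% CO2. Seeded at 5 × 10³ cells/well in triplicate and exposed to a range of test compound concentrations for 48 h; DMSO diluted in medium at matching levels set 100% viability. MTT in medium for 4 h, formazan dissolved in 1:1 methanol/DMSO, A560 read minus 670 nm background.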

The subject of a further experiment is SCC-9 cells. Put plainly: Cell cycle progression and cell death, propidium iodide flow cytometry. In kind it is cell-based, human. Conditions: 48 h, compared to negative control. In general terms: Flow cytometry measures light scatter and fluorescence of single cells or particles in a stream.

Like-named read-outs stand apart in the source and are kept apart here.

On to `O=C1C=C(OCC#C[Se]c2ccc(Cl)cc2)C(=O)c2ccccc21` [Compound 9e, 2-((3-((4-Chlorophenyl)selanyl)prop-2-yn-1-yl)oxy)naphthalene-1,4-dione], for which the IC50 in experiment [1] (Homo sapiens, SCC-9, 48 h) was 65.4 µM.
Turning to `O=C1C=C(OCC#C[Se]c2ccc(F)cc2)C(=O)c2ccccc21` [Compound 9d, 2-((3-((4-Fluorophenyl)selanyl)prop-2-yn-1-yl)oxy)naphthalene-1,4-dione], the IC50 in experiment [2] (Mus musculus, NIH3T3, 48 h) was found to be 24.2 µM; in experiment [1] (Homo sapiens, SCC-9, 48 h), 23.5 µM. Besides, in experiment [1], the “Selectivity index (S.I.)” value was 1.03.
`N.N.O=C([O-])C1(C(=O)[O-])CCC1.[Pt+2]` [carboplatin, reference compound]: the IC50 in experiment [2] (MTT, 48 h treatment) came out at 156 µM; in experiment [1] (MTT, 48 h treatment), 572 µM. Moreover, the “Selectivity index (S.I.)” value in experiment [1] was determined as 0.27.
In the case of `Cc1cc(C)c([Se]C#CCOC2=CC(=O)c3ccccc3C2=O)c(C)c1` [Compound 9h, 2-((3-(Mesitylselanyl)prop-2-yn-1-yl)oxy)naphthalene-1,4-dione], in experiment [1] (Homo sapiens, SCC-9, 48 h), the IC50 was determined as 49 µM.
The same measure, in the same setting: with `C#CCOC1=C(Sc2ccccc2)C(=O)c2ccccc2C1=O` [Compound 11, 2-(Phenylthio)-3-(prop-2-yn-1-yloxy)naphthalene-1,4-dione] the figure was 62.3 µM.
`O=C1C=C(OCC#C[Se]c2ccccc2)C(=O)c2ccccc21` [Compound 9a, 2-((3-(Phenylselanyl)prop-2-yn-1-yl)oxy)naphthalene-1,4-dione]: the IC50 in experiment [2] (Mus musculus, NIH3T3, 48 h) was 83.6 µM; in experiment [1] (Homo sapiens, SCC-9, 48 h), 31.9 µM. Also, the “Selectivity index (S.I.)” value in experiment [1] came out at 2.62.
Take `O=C1C=C(OCC#C[Te]c2ccccc2)C(=O)c2ccccc21` [Compound 10a, 2-((3-(Phenyltellanyl)prop-2-yn-1-yl)oxy)naphthalene-1,4-dione]: in the experiment on SCC-9 cells, the “Effect on DNA fragmentation” value is listed as “increased DNA fragmentation”, the “Effect on cells in G2/M phases” value is reported as “no apparent alteration in the percentage of cells in the G2/M phases” and the “Effect on proportion of cells in G0/G1 phase” value (“Effect on proportion of cells” below) is given as “significantly decreased the proportion of cells in the G0/G1 phase”. Moreover, the IC50 in experiment [2] (Mus musculus, NIH3T3, 48 h) amounted to 5.83 µM. For the same compound, the IC50 in experiment [1] (Homo sapiens, SCC-9, 48 h) amounted to 1.65 µM. Further, the “Selectivity index (S.I.)” value in experiment [1] is recorded as 3.53.
`O=C1C=C(OCC#C[Te]c2ccc(Cl)cc2)C(=O)c2ccccc21` [Compound 10c, 2-((3-((4-Chlorophenyl)tellanyl)prop-2-yn-1-yl)oxy)naphthalene-1,4-dione]: in the experiment on SCC-9 cells, the “Effect on DNA fragmentation” value is “increased DNA fragmentation” and the “Effect on cells in G2/M phases” value is recorded as “marked reduction of cells in the G2/M phases”. In experiment [2] (Mus musculus, NIH3T3, 48 h), the IC50 was determined as 4.9 µM. Besides, in experiment [1] (Homo sapiens, SCC-9, 48 h), the IC50 was determined as 2.89 µM. In addition, in experiment [1], the “Selectivity index (S.I.)” value is 1.70.
`COc1ccc([Se]C#CCOC2=CC(=O)c3ccccc3C2=O)cc1` [Compound 9c, 2-((3-((4-Methoxyphenyl)selanyl)prop-2-yn-1-yl)oxy)naphthalene-1,4-dione]: the “Effect on proportion of cells” value with SCC-9 cells is on record as “increased numbers of cells in the G0/G1 phase”. In addition, the IC50 came out at 27.2 µM in experiment [2] (Mus musculus, NIH3T3, 48 h) and 24.8 µM in experiment [1] (Homo sapiens, SCC-9, 48 h). The “Selectivity index (S.I.)” value in experiment [1] is 1.10.
Turning to `CCCC[Se]C#CCOC1=CC(=O)c2ccccc2C1=O` [Compound 9i, 2-((3-(Butylselanyl)prop-2-yn-1-yl)oxy)naphthalene-1,4-dione], in experiment [1] (Homo sapiens, SCC-9, 48 h), the IC50 was found to be 37.4 µM.
Take `O=C1C=C(OCC#C[Se]c2ccc(C(F)(F)F)cc2)C(=O)c2ccccc21` [Compound 9f, 2-((3-((4-(Trifluoromethyl)phenyl)selanyl)prop-2-yn-1-yl)oxy)naphthalene-1,4-dione]: in the experiment with SCC-9 cells, the “Effect on DNA fragmentation” value is on record as “increased DNA fragmentation”, the “Effect on cells in G2/M phases” value is “marked reduction of cells in the G2/M phases” and the “Effect on proportion of cells” value is “increased numbers of cells in the G0/G1 phase”. Also, the IC50 in experiment [2] (Mus musculus, NIH3T3, 48 h) came to 56.5 µM. In addition, the IC50 in experiment [1] (Homo sapiens, SCC-9, 48 h) turned out to be 31.7 µM. Further, the “Selectivity index (S.I.)” value in experiment [1] is on record as 1.78.
In the case of `O=C1C=C(OCC#C[Se]c2ccc3ccccc3c2)C(=O)c2ccccc21` [Compound 9g, 2-((3-(Naphthalen-2-ylselanyl)prop-2-yn-1-yl)oxy)naphthalene-1,4-Dione], the IC50 in experiment [1] (Homo sapiens, SCC-9, 48 h) was found to be 68.2 µM.
For `COc1cccc2c1C(=O)c1c(O)c3c(c(O)c1C2=O)C[C@@](O)(C(=O)CO)C[C@@H]3O[C@H]1C[C@H](N)[C@H](O)[C@H](C)O1` [doxorubicin, reference compound], the IC50 in experiment [2] (Mus musculus, NIH3T3, 48 h) was 1.66 µM; in experiment [1] (Homo sapiens, SCC-9, 48 h), 2.71 µM. Further, the “Selectivity index (S.I.)” value in experiment [1] worked out at 0.61.
The corresponding values for `Cc1ccc([Se]C#CCOC2=CC(=O)c3ccccc3C2=O)cc1` [Compound 9b, 2-((3-(p-Tolylselanyl)prop-2-yn-1-yl)oxy)naphthalene-1,4-dione] are 8.93 µM, 17.1 µM and 0.52.
`Cc1ccc([Te]C#CCOC2=CC(=O)c3ccccc3C2=O)cc1` [Compound 10b, 2-((3-(p-Tolyltellanyl)prop-2-yn-1-yl)oxy)naphthalene-1,4-dione]: in the experiment on SCC-9 cells, the “Effect on DNA fragmentation” value is reported as “increased DNA fragmentation”, the “Effect on cells in G2/M phases” value is recorded as “no apparent alteration in the percentage of cells in the G2/M phases” and the “Effect on proportion of cells” value is “significantly decreased the proportion of cells in the G0/G1 phase”. The IC50 in experiment [2] (Mus musculus, NIH3T3, 48 h) stood at 2.27 µM. Besides, the IC50 in experiment [1] (Homo sapiens, SCC-9, 48 h) amounted to 4 µM. Further, the “Selectivity index (S.I.)” value in experiment [1] was found to be 0.57.
